Measured values published in ChEMBL document CHEMBL5154797 (Eur J Med Chem, 2022).

Tests used:
[1] = Cytotoxicity against golden hamster BSR cells assessed as reduction in cell viability incubated for 24 hrs by microplate luminometer method; assay type: toxicity, cell-based, Mesocricetus auratus; conditions: for CC50: bsr, 24 h; for CC50 at 24 h: BSR cells
Procedure, shortened: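 BSR cells given serial dilutions from 200 μM, with medium in place of virus. After 24 h at 37 °C, viability was read by luminometer and CC50 calculated.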

[2] = tested on: Huh-7; test: Cytotoxicity against human HuH-7 cells assessed as reduction in cell viability incubated for 24 hrs by microplate reader assay; assay type: functional
[3] = Selectivity index, ratio of CC50 for cytotoxicity against human Huh7 cells to EC50 for antiviral activity against S-protein based pseudotyped SARS-CoV-2 infected in Huh7 cells; assay type: functional
[4] = tested on: SARS-CoV-2; test: Antiviral activity against S-protein based pseudotyped SARS-CoV-2 infected in Huh7 cells measured after 24 hrs by bright-Glo luciferase assay; assay type: functional, organism-based; conditions: Severe acute respiratory syndrome coronavirus 2, Huh-7, 24 h
Procedure, shortened: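 Serial dilutions from 200 μM were held with pseudotyped SARS-CoV-2 (1.3 × 10^4 TCID50) at 37 °C for 1 h, then mixed with Huh7 cells (2000 cells/well) and incubated 24 h. EC50 was calculated from bioluminescence intensity.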

[5] = tested on: Lyssavirus rabies; test: Antirabies activity against rabies CVS infected in golden hamster BSR cells preincubated for 1 hr followed by mixing of cells measured after 24 hrs by inverted fluorescence microscope analysis; assay type: functional, organism-based
[6] = Selectivity index, ratio of CC50 for cytotoxicity against golden hamster BSR cells to EC50 for antirabies activity against Rabies virus infected in golden hamster BSR cells; assay type: toxicity, cell-based; conditions: read-out: Selectivity Index

Row | SMILES | CC50 [1] | CC50 [2] | Selectivity Index [3] | EC50 [4] | EC50 [5] | selectivity ratio [6] | CC50 at 24 h [1]
1 | COc1ccc(-n2c3c/c(=N\C4CCC(OC)CC4)c(Nc4ccc(F)cc4)cc-3nc3ccccc32)cn1 (stereo not given) | 84.4 µM | 51.3 µM | >5.1 | < 10 µM | 2.55 µM | 33.1 | –
2 | Clc1ccc(Nc2cc3nc4ccccc4n(-c4ccc(Cl)cc4)c-3c/c2=N\C2CC2)cc1 | – | > 267 µM | >1.9 | 141 µM | 22.7 µM | 14.2 | –
3 | CC(C)/N=c1\cc2n(-c3ccccc3)c3ccccc3nc-2cc1NCc1ccccc1 | 107 µM | < 10 µM | – | < 10 µM | 1.4 µM | 76.4 | –
4 | N=c1cc2n(-c3ccccc3)c3ccccc3nc-2cc1NCc1ccccc1 | – | – | – | – | 35.4 µM | 1 | 35.4 µM
5 | N=c1cc2n(-c3ccc(Cl)cc3)c3ccccc3nc-2cc1Nc1ccccc1 | 35.4 µM | < 10 µM | – | < 10 µM | 20.6 µM | 1.7 | –
6 | CC(C)/N=c1\cc2n(-c3ccc(F)cc3)c3ccccc3nc-2cc1Nc1ccc(Cl)cc1 | – | 17 µM | 0.6 | 29.6 µM | 4.02 µM | 55.6 | 223 µM
7 | COc1ccc(Nc2cc3nc4ccccc4n(-c4ccc(Cl)cc4)c-3c/c2=N\C(C)C)c(OC)c1 | 120 µM | 13.5 µM | >1.3 | < 10 µM | 6.86 µM | 17.6 | –
8 | CCC/N=c1\cc2n(-c3ccc(Cl)cc3)c3ccccc3nc-2cc1Nc1ccc(F)cc1 | 54.5 µM | 14.9 µM | 1.5 | 10.3 µM | 1.67 µM | 32.6 | –
9 | Fc1ccc(Nc2cc3nc4ccccc4n(-c4ccc(Cl)cc4)c-3c/c2=N\C2CC2)cc1 | – | 16.7 µM | 1.2 | 13.5 µM | 6.86 µM | 47.1 | –
10 | COc1ccc(Nc2cc3nc4ccccc4n(-c4ccc(OC)nc4)c-3c/c2=N\C(C)C)cc1 | – | 17.1 µM | >1.7 | < 10 µM | 13.2 µM | 24.5 | 323 µM
11 | CC(C)/N=c1\cc2n(-c3ccc(Cl)cc3)c3ccccc3nc-2cc1Nc1ccc(F)cc1 | – | 40.6 µM | 2.8 | 14.5 µM | 4.56 µM | 61.7 | 281 µM
12 | CC(C)/N=c1\cc2n(-c3ccccc3)c3ccccc3nc-2cc1NCc1ccc(F)cc1 | 17.3 µM | 29.6 µM | >2.9 | < 10 µM | 1.9 µM | 9.1 | –
13 | COc1ccc(-n2c3c/c(=N\C(C)C)c(Nc4ccccc4)cc-3nc3ccccc32)cn1 | – | < 10 µM | – | < 10 µM | 12.3 µM | 26.3 | 323 µM
14 | CC(C)/N=c1\cc2n(-c3ccc(Cl)cc3)c3ccccc3nc-2cc1Nc1ccc(OC(F)(F)F)cc1 | – | 38.4 µM | 3.8 | 9.98 µM | 1.77 µM | 182 | –
15 | CC(C)/N=c1\cc2n(-c3ccc(F)cc3)c3ccccc3nc-2cc1Nc1ccc(F)cc1 | – | 267 µM | 3.3 | 81.1 µM | 2.29 µM | 134 | 314 µM
16 | COc1ccc(Nc2cc3nc4ccccc4n(-c4ccccc4)c-3c/c2=N\C(C)C)cn1 | 107 µM | 22.7 µM | 1.7 | 13.5 µM | 5.03 µM | 21.2 | –
17 | COc1ccc(Nc2cc3nc4ccccc4n(-c4ccc(Cl)cc4)c-3c/c2=N\C(C)C)cn1 | 35.4 µM | > 267 µM | >1.7 | 153 µM | 2.29 µM | 15.5 | –
18 | CC(C)/N=c1\cc2n(-c3ccc(Cl)cc3)c3ccccc3nc-2cc1Nc1ccccc1 | 185 µM | 154 µM | 3.8 | 40.9 µM | 8.44 µM | 21.9 | –
19 | COc1ccc(Nc2cc3nc4ccccc4n(-c4ccc(Cl)cc4)c-3cc2=N)cc1 | – | > 267 µM | >1.7 | 154 µM | 106 µM | 1 | –
20 | CCC/N=c1\cc2n(-c3ccc(Cl)cc3)c3ccccc3nc-2cc1Nc1ccc(Cl)cc1 | – | 107 µM | 2.7 | 39.3 µM | 24.9 µM | 13 | 323 µM
21 | CC(C)/N=c1\cc2n(-c3ccccc3)c3ccccc3nc-2cc1Nc1ccccc1 | – | 177 µM | 10.2 | 17.2 µM | 10.7 µM | 30.1 | 323 µM
22 | COc1ccc(-n2c3c/c(=N\C4CC4)c(Nc4ccc(F)cc4)cc-3nc3ccccc32)cn1 | 107 µM | 88.9 µM | 2.7 | 33.1 µM | 13.2 µM | 8.1 | –
23 | COc1ccc(Nc2cc3nc4ccccc4n(-c4ccc(Cl)cc4)c-3c/c2=N\C(C)C)cc1 | 130 µM | 88.9 µM | 5.4 | 16.6 µM | 6.86 µM | 19 | –
24 | CCC/N=c1\cc2n(-c3ccccc3)c3ccccc3nc-2cc1Nc1ccccc1 | 14.4 µM | 35.6 µM | >3.5 | < 10 µM | 0.76 µM | 19 | –
25 | N=c1cc2n(-c3ccc(Cl)cc3)c3ccccc3nc-2cc1Nc1ccc(Cl)cc1 | 35.4 µM | – | – | – | 20.6 µM | 1.7 | –
26 | CC(C)/N=c1\cc2n(-c3ccc(Cl)cc3)c3ccccc3nc-2cc1NCc1ccc(Cl)cc1 | 93.1 µM | 16.1 µM | 1.3 | 12.4 µM | 0.76 µM | 123 | –
27 | COc1ccc(-n2c3c/c(=N\C(C)C)c(Nc4ccc(Cl)cc4)cc-3nc3ccccc32)cn1 | 107 µM | 51.3 µM | >5.1 | < 10 µM | 5.03 µM | 21.3 | –
28 | CC(C)/N=c1\cc2n(-c3ccccc3)c3ccccc3nc-2cc1Nc1ccc(Cl)cc1 | 42.6 µM | 16.1 µM | >1.6 | < 10 µM | 1.9 µM | 22.4 | –
29 | COc1ccc(Nc2cc3nc4ccccc4n(-c4ccc(Cl)cc4)c-3cc2=N)c(OC)c1 | – | 16.6 µM | 1 | 16.1 µM | 35.4 µM | 1 | –
30 | CCC/N=c1\cc2n(-c3ccc(OC)nc3)c3ccccc3nc-2cc1Nc1ccc(F)cc1 | 107 µM | < 10 µM | – | < 10 µM | 1.4 µM | 76.4 | –
